Data set [1] in a line: Binding towards monkey plasma protein at 10 uM. In kind it is ADME, cell-free. As to conditions: cercopithecidae. The procedure, abridged: (§1)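 Test compound incubated at 10 or 100 μM with plasma from mouse, rat, monkey, dog and human. The filtrate was analysed, and binding was expressed as percent bound at each concentration.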
Data set [2] in a line: Binding towards monkey plasma protein at 100 uM. The format is ADME, cell-free. As to conditions: cercopithecidae. The procedure, abridged: as §1
The nature of data set [3]: Binding towards human plasma protein at 10 uM. The format is ADME, cell-free. The procedure, abridged: as §1
The nature of data set [4]: Binding towards human plasma protein at 100 uM. In kind it is ADME, cell-free. The essentials: as §1
The species entered for data set [5] is Canis familiaris. The data set is described as follows: Plasma protein binding towards dog plasma at 10 uM. In kind it is ADME, Canis lupus familiaris. The procedure, abridged: as §1
Data set [6] is filed under the species Mus musculus. The data set can be described thus: Binding towards mouse plasma protein at 100 uM. The format is ADME. The essentials:
as §1

The species entered for data set [7] is Rattus norvegicus. The data set is described as follows: Binding towards rat plasma protein at 10 uM. The format is ADME. The procedure, abridged:
as §1

The species entered for data set [8] is Rattus norvegicus. The data set can be described thus: Binding towards rat plasma protein at 100 uM. In kind it is ADME. The essentials:
as §1

A further data set addresses Cytochrome P450 2C19 (Homo sapiens, UniProt P33261). The data set can be described thus: Inhibition of Cytochrome P450 2C19. The format is ADME.
The target of the next data set is Cathepsin B (Homo sapiens, UniProt P07858). The data set can be described thus: Inhibitory activity against Cathepsin B.
A further data set deals with Cytochrome P450 2C9 (Homo sapiens, UniProt P11712). The data set is described as follows: Inhibition of Cytochrome P450 2C9. The format is ADME.
Sequence of Cytochrome P450 2C9 (P11712 whole entry): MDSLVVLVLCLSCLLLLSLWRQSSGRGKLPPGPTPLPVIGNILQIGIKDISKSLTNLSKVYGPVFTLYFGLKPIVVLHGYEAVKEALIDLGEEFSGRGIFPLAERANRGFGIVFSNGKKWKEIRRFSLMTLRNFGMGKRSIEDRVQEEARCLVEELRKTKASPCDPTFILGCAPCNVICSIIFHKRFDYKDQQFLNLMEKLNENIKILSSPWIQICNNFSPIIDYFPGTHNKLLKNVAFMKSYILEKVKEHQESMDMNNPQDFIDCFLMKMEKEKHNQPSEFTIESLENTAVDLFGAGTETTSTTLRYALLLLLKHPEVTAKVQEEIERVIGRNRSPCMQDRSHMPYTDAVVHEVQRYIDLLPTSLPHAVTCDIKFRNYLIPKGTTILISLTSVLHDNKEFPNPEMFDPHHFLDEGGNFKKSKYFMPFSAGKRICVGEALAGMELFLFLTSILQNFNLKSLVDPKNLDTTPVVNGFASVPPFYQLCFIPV
Another data set addresses Coagulation factor X (Homo sapiens, UniProt P00742). The data set is described as follows: Inhibitory activity against Coagulation factor X.
A further data set concerns the target T1, Coagulation factor VII (Homo sapiens, UniProt P08709).
T1 sequence (P08709 whole entry): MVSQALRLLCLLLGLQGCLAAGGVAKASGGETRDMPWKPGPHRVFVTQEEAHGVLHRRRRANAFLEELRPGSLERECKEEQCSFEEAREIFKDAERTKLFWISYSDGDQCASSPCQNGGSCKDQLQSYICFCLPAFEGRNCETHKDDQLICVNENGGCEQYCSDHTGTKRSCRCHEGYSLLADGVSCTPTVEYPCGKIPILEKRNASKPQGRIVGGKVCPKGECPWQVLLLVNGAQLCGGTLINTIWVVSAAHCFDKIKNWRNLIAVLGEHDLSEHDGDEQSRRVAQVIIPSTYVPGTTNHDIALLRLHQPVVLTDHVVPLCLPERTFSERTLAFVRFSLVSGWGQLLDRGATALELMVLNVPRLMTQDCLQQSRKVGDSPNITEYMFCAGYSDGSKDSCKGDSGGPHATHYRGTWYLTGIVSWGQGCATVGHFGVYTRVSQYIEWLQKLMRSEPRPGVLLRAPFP
The data set is described as follows: Inhibitory activity against coagulation factor VII.

The next data set has as its target Chymotrypsinogen A (Bos taurus, UniProt P00766). The data set can be described thus: Inhibitory activity against Chymotrypsinogen.
In data set [9] the target is T2, Cytochrome P450 3A4 (Homo sapiens, UniProt P08684). The data set is described as follows: Inhibition of Cytochrome P450 3A4 as BFC substrate. The format is ADME.
T2 sequence (P08684 whole entry): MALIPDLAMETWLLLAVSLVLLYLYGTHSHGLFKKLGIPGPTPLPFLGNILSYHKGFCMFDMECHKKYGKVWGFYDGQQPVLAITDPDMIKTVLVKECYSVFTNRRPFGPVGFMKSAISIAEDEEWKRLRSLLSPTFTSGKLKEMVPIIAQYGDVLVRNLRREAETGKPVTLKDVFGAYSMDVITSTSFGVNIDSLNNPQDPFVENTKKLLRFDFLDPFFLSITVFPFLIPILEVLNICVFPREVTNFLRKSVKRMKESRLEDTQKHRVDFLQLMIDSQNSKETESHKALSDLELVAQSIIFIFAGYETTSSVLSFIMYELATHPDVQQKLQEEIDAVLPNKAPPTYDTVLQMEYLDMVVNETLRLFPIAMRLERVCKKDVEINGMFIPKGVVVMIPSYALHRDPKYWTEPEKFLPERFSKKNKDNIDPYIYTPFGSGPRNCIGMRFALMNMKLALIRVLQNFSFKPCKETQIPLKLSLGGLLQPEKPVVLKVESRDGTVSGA
Data set [10] addresses T2, Cytochrome P450 3A4. The data set can be described thus: Inhibition of Cytochrome P450 3A4 as BQ substrate. In kind it is ADME.
Another data set addresses Cytochrome P450 2D6 (Homo sapiens, UniProt P10635). The data set is described as follows: Inhibition of Cytochrome P450 2D6. The format is ADME.
Another data set deals with T3, Caspase-1 (Homo sapiens, UniProt P29466).
T3 sequence (P29466 whole entry): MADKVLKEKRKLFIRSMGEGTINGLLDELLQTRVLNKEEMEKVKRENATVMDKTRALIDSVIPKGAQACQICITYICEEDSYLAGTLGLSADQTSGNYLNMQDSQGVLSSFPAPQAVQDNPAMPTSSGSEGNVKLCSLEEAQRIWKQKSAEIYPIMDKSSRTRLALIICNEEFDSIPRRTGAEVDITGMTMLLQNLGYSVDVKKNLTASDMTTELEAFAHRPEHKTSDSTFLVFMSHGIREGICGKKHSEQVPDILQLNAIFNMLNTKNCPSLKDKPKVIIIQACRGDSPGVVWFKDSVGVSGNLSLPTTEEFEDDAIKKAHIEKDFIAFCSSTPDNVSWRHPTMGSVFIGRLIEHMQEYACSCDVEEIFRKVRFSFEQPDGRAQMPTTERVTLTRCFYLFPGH
The data set can be described thus: Inhibitory activity against interleukin 1-beta converting enzyme (IL-1 beta converting enzyme).

Data set [11] in a line: The compound was tested for toxicity using human neuroblastoma SY5Y cells. The format is cell-based. The procedure, abridged:
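Cytotoxicity was assessed in cultured human neuroblastoma SY5Y cells, alongside rat cerebellar granule neurons.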

A further data set relates to Proteasome. The data set is described as follows: Inhibitory activity against proteasome. In kind it is subcellular.
The next data set has as its target Serine protease 1 (Homo sapiens, UniProt P07477). The data set can be described thus: Inhibitory activity against trypsin.
For the next data set, the target named is Prothrombin (Homo sapiens, UniProt P00734). The data set can be described thus: Inhibitory activity against thrombin.
For data set [12], the species on record is Canis familiaris. The data set is described as follows: Plasma protein binding towards dog plasma at 100 uM. The format is ADME, Canis lupus familiaris. The procedure, abridged:
as §1

The species entered for data set [13] is Mus musculus. The data set is described as follows: Binding towards mouse plasma protein at 10 uM. The format is ADME. The essentials:
as §1

In ChEMBL document CHEMBL1145779, “Structure-activity relationship study and drug profile of N-(4-fluorophenylsulfonyl)-L-valyl-L-leucinal (SJA6017) as a potent calpain inhibitor” (J Med Chem, 2003) one finds Binding, IC50 and CC50 data, which are given here for two compounds.

Sequence of Coagulation factor X (P00742 41-179 limits assumed): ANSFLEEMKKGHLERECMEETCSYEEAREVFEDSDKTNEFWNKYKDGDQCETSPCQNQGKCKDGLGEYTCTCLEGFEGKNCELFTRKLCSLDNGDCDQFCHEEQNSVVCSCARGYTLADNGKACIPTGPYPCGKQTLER
Sequence of Coagulation factor X (P00742 235-488 limits assumed): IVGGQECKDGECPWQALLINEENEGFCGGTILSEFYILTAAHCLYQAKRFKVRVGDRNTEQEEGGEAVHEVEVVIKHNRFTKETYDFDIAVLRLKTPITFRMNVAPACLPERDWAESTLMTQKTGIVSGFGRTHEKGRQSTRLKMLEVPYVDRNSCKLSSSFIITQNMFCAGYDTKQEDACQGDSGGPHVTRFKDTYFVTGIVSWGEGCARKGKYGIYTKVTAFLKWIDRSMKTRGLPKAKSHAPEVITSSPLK
Sequence of Cytochrome P450 2D6 (P10635 whole entry): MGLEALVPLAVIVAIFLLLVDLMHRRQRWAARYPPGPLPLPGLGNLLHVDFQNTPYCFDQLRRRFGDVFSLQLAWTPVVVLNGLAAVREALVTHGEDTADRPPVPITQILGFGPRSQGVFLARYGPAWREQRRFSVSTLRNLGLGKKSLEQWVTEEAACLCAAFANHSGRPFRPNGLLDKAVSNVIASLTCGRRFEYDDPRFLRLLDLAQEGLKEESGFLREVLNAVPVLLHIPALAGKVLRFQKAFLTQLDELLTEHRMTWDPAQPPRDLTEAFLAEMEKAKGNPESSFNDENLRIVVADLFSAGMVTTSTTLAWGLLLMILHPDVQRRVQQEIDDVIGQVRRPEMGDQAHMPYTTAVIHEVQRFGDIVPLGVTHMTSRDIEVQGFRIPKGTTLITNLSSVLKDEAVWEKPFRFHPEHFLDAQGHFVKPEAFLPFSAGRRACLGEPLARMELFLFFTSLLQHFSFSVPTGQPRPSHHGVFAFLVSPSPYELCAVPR
Sequence of Cytochrome P450 2C19 (P33261 whole entry): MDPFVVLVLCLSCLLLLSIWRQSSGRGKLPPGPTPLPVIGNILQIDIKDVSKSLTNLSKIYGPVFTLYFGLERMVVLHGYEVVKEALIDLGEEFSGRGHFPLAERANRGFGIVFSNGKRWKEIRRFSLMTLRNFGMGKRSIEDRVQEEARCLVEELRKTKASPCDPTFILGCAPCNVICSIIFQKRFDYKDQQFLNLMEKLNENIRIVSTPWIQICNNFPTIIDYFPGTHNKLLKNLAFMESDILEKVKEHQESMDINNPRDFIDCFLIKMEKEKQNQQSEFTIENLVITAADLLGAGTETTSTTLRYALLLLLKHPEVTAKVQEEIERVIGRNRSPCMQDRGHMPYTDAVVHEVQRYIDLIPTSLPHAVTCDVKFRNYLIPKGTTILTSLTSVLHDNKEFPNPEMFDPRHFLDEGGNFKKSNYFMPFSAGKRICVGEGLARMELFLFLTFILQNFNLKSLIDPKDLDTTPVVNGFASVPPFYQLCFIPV
Sequence of Serine protease 1 (P07477 whole entry): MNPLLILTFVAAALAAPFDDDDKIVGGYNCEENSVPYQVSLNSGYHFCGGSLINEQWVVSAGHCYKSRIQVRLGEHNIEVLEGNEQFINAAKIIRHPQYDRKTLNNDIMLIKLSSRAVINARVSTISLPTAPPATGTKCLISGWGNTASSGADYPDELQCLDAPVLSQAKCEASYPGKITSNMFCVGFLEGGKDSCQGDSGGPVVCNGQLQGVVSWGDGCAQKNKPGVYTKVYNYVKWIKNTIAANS

With `CC(C)C[C@H](C=O)NC(=O)[C@@H](NS(=O)(=O)c1ccc(F)cc1)C(C)C`, the Binding in data set [1] is on record as 95.1%; in data set [2] it was 90.5%; in [3], 95.4%; in [4], 91.6%; in the data set listed under Canis familiaris [5] it was 75.8%; in the data set filed under Mus musculus [6], 90.2%. The Binding in the data set filed under Rattus norvegicus [7] came to 89.9%; in the data set filed under Rattus norvegicus [8] it was 85.4%; in the data set listed under Canis familiaris [12] it was 66.8%; in the data set listed under Mus musculus [13], 89.9%. Also, the half-maximal inhibitory concentration (IC50) on Cytochrome P450 2C19 is 177 µM; against Cathepsin B, 0.015 µM; against Cytochrome P450 2C9, 492 µM; against Coagulation factor X, greater than 60 µM; against Coagulation factor VII, greater than 100 µM; at Chymotrypsinogen A it was greater than 200 µM. For the same compound, the concentration for half-maximal inhibition (IC50) at Cytochrome P450 3A4 [9] is 81 µM; against Cytochrome P450 3A4 [10] it was 531 µM; against Cytochrome P450 2D6 it was 291 µM; on Caspase-1, greater than 100 µM; with Proteasome it was greater than 200 µM; against Serine protease 1 it was greater than 100 µM. Moreover, the half-maximal inhibitory concentration (IC50) on Prothrombin is greater than 100 µM. Also, the CC50 in [11] is greater than 1000 µM.

For `CC(C)C[C@H](C=O)NC(=O)[C@@H](NS(=O)(=O)c1ccc2ccccc2c1)C(C)C`, the CC50 in data set [11] (read-out: LD50 (the source's name)) was 9.8 µM.
